Data: ChEMBL document CHEMBL1770123, “SPF32629A and SPF32629B: enantioselective synthesis, determination of absolute configuration, cytotoxicity and antibacterial evaluation” (Eur J Med Chem, 2011)
Values after ≈ are worked out from the molar mass of the structure shown. Active and inactive are the calls of the source. The rule behind the calls is not given here.

Tests used:
Escherichia coli [1] = assay: Antimicrobial activity against Escherichia coli at 100 ug/disc after 24 hrs by disc diffusion method; type: functional; conditions: read-out: DIZ
Bacillus subtilis [2] = assay: Antimicrobial activity against Bacillus subtilis at 100 ug/disc after 24 hrs by disc diffusion method; type: functional; conditions: read-out: DIZ
[3] = tested on: Staphylococcus epidermidis; assay: Antimicrobial activity against Staphylococcus epidermidis at 100 ug/disc after 24 hrs by disc diffusion method; type: functional; conditions: read-out: DIZ
Klebsiella pneumoniae [4] = assay: Antimicrobial activity against Klebsiella pneumoniae at 100 ug/disc after 24 hrs by disc diffusion method; type: functional; conditions: read-out: DIZ
Listeria monocytogenes [5] = assay: Antimicrobial activity against Listeria monocytogenes at 100 ug/disc after 24 hrs by disc diffusion method; type: functional; conditions: read-out: DIZ
Salmonella typhimurium [6] = assay: Antimicrobial activity against Salmonella Typhimurium at 100 ug/disc after 24 hrs by disc diffusion method; type: functional, Salmonella enterica subsp. enterica serovar Typhimurium; conditions: Salmonella enterica, read-out: DIZ
Staphylococcus aureus [7] = assay: Antimicrobial activity against Staphylococcus aureus at 100 ug/disc after 24 hrs by disc diffusion method; type: functional; conditions: read-out: DIZ
Staphylococcus aureus [8] = assay: Antimicrobial activity against methicillin-resistant Staphylococcus aureus strain 1 TB3G at 100 ug/disc after 24 hrs by disc diffusion method; type: functional; conditions: read-out: DIZ
Staphylococcus aureus [9] = assay: Antimicrobial activity against methicillin-resistant Staphylococcus aureus strain 2 TB4G at 100 ug/disc after 24 hrs by disc diffusion method; type: functional; conditions: read-out: DIZ
Staphylococcus aureus [10] = assay: Antimicrobial activity against methicillin-resistant Staphylococcus aureus strain 4 TB5G at 100 ug/disc after 24 hrs by disc diffusion method; type: functional, organism-based
Escherichia coli [11] = assay: Antimicrobial activity against Escherichia coli after 24 hrs by microdilution method; type: functional
In short: (§1)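 Growth was judged by turbidity, and the MIC was taken as the minimum concentration giving the lowest growth. Amikacin served as reference.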

Bacillus subtilis [12] = assay: Antimicrobial activity against Bacillus subtilis after 24 hrs by microdilution method; type: functional; in short: as §1
[13] = tested on: Staphylococcus epidermidis; assay: Antimicrobial activity against Staphylococcus epidermidis after 24 hrs by microdilution method; type: functional; in short: as §1
Klebsiella pneumoniae [14] = assay: Antimicrobial activity against Klebsiella pneumoniae after 24 hrs by microdilution method; type: functional; in short: as §1
Listeria monocytogenes [15] = assay: Antimicrobial activity against Listeria monocytogenes after 24 hrs by microdilution method; type: functional; in short: as §1
Salmonella typhimurium [16] = assay: Antimicrobial activity against Salmonella Typhimurium after 24 hrs by microdilution method; type: functional, Salmonella enterica subsp. enterica serovar Typhimurium; conditions: Salmonella enterica; in short: as §1
Staphylococcus aureus [17] = assay: Antimicrobial activity against Staphylococcus aureus after 24 hrs by microdilution method; type: functional; in short: as §1
Staphylococcus aureus [18] = assay: Antimicrobial activity against methicillin-resistant Staphylococcus aureus strain 1 TB3G after 24 hrs by microdilution method; type: functional
In short: (§2)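 Growth was judged by turbidity. The MIC was taken as the lowest concentration giving the lowest growth.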

Staphylococcus aureus [19] = assay: Antimicrobial activity against methicillin-resistant Staphylococcus aureus strain 2 TB4G after 24 hrs by microdilution method; type: functional; in short: as §2
Staphylococcus aureus [20] = assay: Antimicrobial activity against methicillin-resistant Staphylococcus aureus strain 4 TB5G after 24 hrs by microdilution method; type: functional; in short: as §2
Chymase = target: T1, Chymase (Homo sapiens, UniProt P23946); assay: Inhibition of human chymase
T1 sequence (P23946 whole entry): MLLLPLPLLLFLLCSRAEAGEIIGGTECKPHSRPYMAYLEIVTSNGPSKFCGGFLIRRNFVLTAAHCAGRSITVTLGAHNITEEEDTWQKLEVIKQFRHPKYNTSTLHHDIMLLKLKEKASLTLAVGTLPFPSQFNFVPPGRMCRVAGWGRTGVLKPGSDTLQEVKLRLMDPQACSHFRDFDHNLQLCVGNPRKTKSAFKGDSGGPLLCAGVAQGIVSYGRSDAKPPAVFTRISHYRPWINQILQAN

[21] = Inhibition of human elastase
Escherichia coli [22] = assay: Antimicrobial activity against Escherichia coli at 500 ug/disc after 24 hrs by disc diffusion method; type: functional; conditions: read-out: DIZ
Escherichia coli [23] = assay: Antimicrobial activity against Escherichia coli at 1000 ug/disc after 24 hrs by disc diffusion method; type: functional; conditions: read-out: DIZ
Bacillus subtilis [24] = assay: Antimicrobial activity against Bacillus subtilis at 500 ug/disc after 24 hrs by disc diffusion method; type: functional; conditions: read-out: DIZ
Bacillus subtilis [25] = assay: Antimicrobial activity against Bacillus subtilis at 1000 ug/disc after 24 hrs by disc diffusion method; type: functional; conditions: read-out: DIZ
[26] = tested on: Staphylococcus epidermidis; assay: Antimicrobial activity against Staphylococcus epidermidis at 500 ug/disc after 24 hrs by disc diffusion method; type: functional; conditions: read-out: DIZ
[27] = tested on: Staphylococcus epidermidis; assay: Antimicrobial activity against Staphylococcus epidermidis at 1000 ug/disc after 24 hrs by disc diffusion method; type: functional; conditions: read-out: DIZ
Klebsiella pneumoniae [28] = assay: Antimicrobial activity against Klebsiella pneumoniae at 500 ug/disc after 24 hrs by disc diffusion method; type: functional; conditions: read-out: DIZ
Klebsiella pneumoniae [29] = assay: Antimicrobial activity against Klebsiella pneumoniae at 1000 ug/disc after 24 hrs by disc diffusion method; type: functional; conditions: read-out: DIZ
Listeria monocytogenes [30] = assay: Antimicrobial activity against Listeria monocytogenes at 500 ug/disc after 24 hrs by disc diffusion method; type: functional; conditions: read-out: DIZ
Listeria monocytogenes [31] = assay: Antimicrobial activity against Listeria monocytogenes at 1000 ug/disc after 24 hrs by disc diffusion method; type: functional; conditions: read-out: DIZ
Salmonella typhimurium [32] = assay: Antimicrobial activity against Salmonella Typhimurium at 500 ug/disc after 24 hrs by disc diffusion method; type: functional, Salmonella enterica subsp. enterica serovar Typhimurium; conditions: Salmonella enterica, read-out: DIZ
Salmonella typhimurium [33] = assay: Antimicrobial activity against Salmonella Typhimurium at 1000 ug/disc after 24 hrs by disc diffusion method; type: functional, Salmonella enterica subsp. enterica serovar Typhimurium; conditions: Salmonella enterica, read-out: DIZ
Staphylococcus aureus [34] = assay: Antimicrobial activity against Staphylococcus aureus at 500 ug/disc after 24 hrs by disc diffusion method; type: functional; conditions: read-out: DIZ
In short: (§3)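 Disc diffusion on 2.4% Mueller-Hinton agar inoculated with the strain. Paper discs 6 mm across were loaded with test compound and placed on the agar. Plates were incubated at 37 °C for 24 h. Read-out was the diameter of the inhibition zone in mm.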

Staphylococcus aureus [35] = assay: Antimicrobial activity against Staphylococcus aureus at 1000 ug/disc after 24 hrs by disc diffusion method; type: functional; conditions: read-out: DIZ
Staphylococcus aureus [36] = assay: Antimicrobial activity against methicillin-resistant Staphylococcus aureus strain 1 TB3G at 500 ug/disc after 24 hrs by disc diffusion method; type: functional; conditions: read-out: DIZ; in short: as §3
Staphylococcus aureus [37] = assay: Antimicrobial activity against methicillin-resistant Staphylococcus aureus strain 1 TB3G at 1000 ug/disc after 24 hrs by disc diffusion method; type: functional; conditions: read-out: DIZ; in short: as §3
Staphylococcus aureus [38] = assay: Antimicrobial activity against methicillin-resistant Staphylococcus aureus strain 2 TB4G at 500 ug/disc after 24 hrs by disc diffusion method; type: functional; conditions: read-out: DIZ; in short: as §3
Staphylococcus aureus [39] = assay: Antimicrobial activity against methicillin-resistant Staphylococcus aureus strain 2 TB4G at 1000 ug/disc after 24 hrs by disc diffusion method; type: functional; conditions: read-out: DIZ; in short: as §3
Staphylococcus aureus [40] = assay: Antimicrobial activity against methicillin-resistant Staphylococcus aureus strain 4 TB5G at 500 ug/disc after 24 hrs by disc diffusion method; type: functional; conditions: read-out: DIZ; in short: as §3
Staphylococcus aureus [41] = assay: Antimicrobial activity against methicillin-resistant Staphylococcus aureus strain 4 TB5G at 1000 ug/disc after 24 hrs by disc diffusion method; type: functional; conditions: read-out: DIZ; in short: as §3
A549 [42] = assay: Cytotoxicity against human A549 cells assessed as cell death at 1 ug after 48 hrs by MTT assay; type: functional
In short: (§4)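 A549 cells were grown in DMEM with 2 mmol L-glutamine, 10% FBS, penicillin (50 IU/mL) and streptomycin, at 37 °C and 5% CO2. 1×10^4 cells/well were plated and treated 24 h later with compound diluted in medium for 48 h. Controls were DMSO-matched and untreated wells. MTT 0.4 mg/mL in PBS was added for 4 h in the dark, then DMSO for 4 h. A540 was read and reported as % live cells relative to untreated.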

A549 [43] = assay: Cytotoxicity against human A549 cells assessed as cell death at 2 ug after 48 hrs by MTT assay; type: functional; in short: as §4
A549 [44] = assay: Cytotoxicity against human A549 cells assessed as cell death at 5 ug after 48 hrs by MTT assay; type: functional; in short: as §4
A549 [45] = assay: Cytotoxicity against human A549 cells assessed as cell death at 10 ug after 48 hrs by MTT assay; type: functional; in short: as §4
A549 [46] = assay: Cytotoxicity against human A549 cells assessed as cell death at 25 ug after 48 hrs by MTT assay; type: functional; in short: as §4
A549 [47] = assay: Cytotoxicity against human A549 cells after 48 hrs by MTT assay; type: functional, cell-based; conditions: A549, 48 h
In short: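 A549 cells were kept in DMEM with 2 mM L-glutamine, 10% FBS, penicillin 50 IU/mL and streptomycin at 37 °C under 5% CO2. 1×10^4 cells per well were treated 24 h after seeding with compounds diluted in medium for 48 h. MTT (0.4 mg/mL in PBS) was added for 4 h in the dark, formazan was dissolved in DMSO for 4 h and absorbance read at 540 nm. Viability was expressed as % of untreated cells, and IC50 was derived.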

Structure (SMILES): NCC[C@H](O)C(=O)N[C@@H]1C[C@H](N)[C@@H](O[C@H]2O[C@H](CN)[C@@H](O)[C@H](O)[C@H]2O)[C@H](O)[C@H]1O[C@H]1O[C@H](CO)[C@@H](O)[C@H](N)[C@H]1O [AMIKACIN]
- zone of inhibition at 100 µg/disc (Escherichia coli [1]): 22 mm
- zone of inhibition at 100 µg/disc (Bacillus subtilis [2]): 21 mm
- zone of inhibition at 100 µg/disc [3]: 22 mm
- zone of inhibition at 100 µg/disc (Klebsiella pneumoniae [4]): 21 mm
- zone of inhibition at 100 µg/disc (Listeria monocytogenes [5]): 20 mm
- zone of inhibition at 100 µg/disc (Salmonella typhimurium [6]): 19 mm
- zone of inhibition at 100 µg/disc (Staphylococcus aureus [7]): 20 mm
- zone of inhibition at 100 µg/disc (Staphylococcus aureus [8]): 17 mm
- zone of inhibition at 100 µg/disc (Staphylococcus aureus [9]): 19 mm
- diameter of the inhibition zone (DIZ) (Staphylococcus aureus [10]): inactive
- MIC (Escherichia coli [11]): 6 µg/mL (≈ 10.2 µM)
- MIC (Bacillus subtilis [12]): 6 µg/mL (≈ 10.2 µM)
- MIC [13]: 12 µg/mL (≈ 20.5 µM)
- MIC (Klebsiella pneumoniae [14]): 6 µg/mL (≈ 10.2 µM)
- MIC (Listeria monocytogenes [15]): 6 µg/mL (≈ 10.2 µM)
- MIC (Salmonella typhimurium [16]): 12 µg/mL (≈ 20.5 µM)
- MIC (Staphylococcus aureus [17]): 50 µg/mL (≈ 85.4 µM)
- MIC (Staphylococcus aureus [18]): > 100 µg/mL
- MIC (Staphylococcus aureus [19]): > 100 µg/mL
- MIC (Staphylococcus aureus [20]): > 100 µg/mL

Structure (SMILES): CC(C)CC(=O)OC(c1ccccc1)c1cc(O)c(C(=O)O)c(=O)[nH]1 (racemic)
- IC50 (Chymase): 1.22 µM
- IC50 [21]: 4.5 µg/mL (≈ 13 µM)
- zone of inhibition at 500 µg/disc (Escherichia coli [22]): 8 mm
- zone of inhibition at 1000 µg/disc (Escherichia coli [23]): 15 mm
- zone of inhibition at 500 µg/disc (Bacillus subtilis [24]): 7 mm
- zone of inhibition at 1000 µg/disc (Bacillus subtilis [25]): 13 mm
- zone of inhibition at 500 µg/disc [26]: 8 mm
- zone of inhibition at 1000 µg/disc [27]: 17 mm
- zone of inhibition at 500 µg/disc (Klebsiella pneumoniae [28]): 12 mm
- zone of inhibition at 1000 µg/disc (Klebsiella pneumoniae [29]): 21 mm
- zone of inhibition at 500 µg/disc (Listeria monocytogenes [30]): 11 mm
- zone of inhibition at 1000 µg/disc (Listeria monocytogenes [31]): 20 mm
- zone of inhibition at 500 µg/disc (Salmonella typhimurium [32]): 9 mm
- zone of inhibition at 1000 µg/disc (Salmonella typhimurium [33]): 20 mm
- zone of inhibition at 500 µg/disc (Staphylococcus aureus [34]): 7 mm
- zone of inhibition at 1000 µg/disc (Staphylococcus aureus [35]): 15 mm
- zone of inhibition at 500 µg/disc (Staphylococcus aureus [36]): 5 mm
- zone of inhibition at 1000 µg/disc (Staphylococcus aureus [37]): 10 mm
- zone of inhibition at 500 µg/disc (Staphylococcus aureus [38]): 7 mm
- zone of inhibition at 1000 µg/disc (Staphylococcus aureus [39]): 12 mm
- zone of inhibition at 500 µg/disc (Staphylococcus aureus [40]): 6 mm
- zone of inhibition at 1000 µg/disc (Staphylococcus aureus [41]): 12 mm
- MIC (Escherichia coli [11]): 50 µg/mL (≈ 145 µM)
- MIC (Bacillus subtilis [12]): 25 µg/mL (≈ 72.4 µM)
- MIC [13]: > 100 µg/mL
- MIC (Klebsiella pneumoniae [14]): 50 µg/mL (≈ 145 µM)
- MIC (Listeria monocytogenes [15]): 50 µg/mL (≈ 145 µM)
- MIC (Salmonella typhimurium [16]): > 100 µg/mL
- MIC (Staphylococcus aureus [17]): > 100 µg/mL
- MIC (Staphylococcus aureus [18]): > 100 µg/mL
- MIC (Staphylococcus aureus [19]): > 100 µg/mL
- MIC (Staphylococcus aureus [20]): > 100 µg/mL
- Activity (A549 [42]): 7.07%
- Activity (A549 [43]): 21.53%
- Activity (A549 [44]): 44%
- Activity (A549 [45]): 71.07%
- Activity (A549 [46]): 81.53%
- IC50 (A549 [47]): 11 µM
